In ChEMBL document CHEMBL4350961, “Discovery of Pyrrolo[3,2- d]pyrimidin-4-one Derivatives as a New Class of Potent and Cell-Active Inhibitors of P300/CBP-Associated Factor Bromodomain” (J Med Chem, 2019):
Calls of active or inactive are those of the source.

Key:
[1] = molecular target: Transcription initiation factor TFIID subunit 1 (Homo sapiens) (UniProt P21675); test: Binding affinity to human partial length TAF1 bromodomain 2 (D1521 to D1656 residues) expressed in bacterial expression system at 1 uM by BROMOscan assay
Method in brief: (§1)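 BROMOscan bromodomain cross-screen run by an outside service, compound at 1 µM against 32 recombinant bromodomains. Binding given as percent of control.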

[2] = molecular target: Transcription intermediary factor 1-alpha (Homo sapiens) (UniProt O15164); test: Binding affinity to human partial length TRIM24 (P790 to P977 residues) expressed in bacterial expression system at 1 uM by BROMOscan assay; method in brief: as §1
[3] = molecular target: Bromodomain and WD repeat-containing protein 1 (Homo sapiens) (UniProt Q9NSI6); test: Binding affinity to human partial length WDR9 bromodomain 2 (A1310 to E1430 residues) expressed in bacterial expression system at 1 uM by BROMOscan assay
Method in brief: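 Outsourced competition-binding profiling (BROMOscan) at a single concentration of 1 µM against 32 recombinant bromodomains; binding expressed as percentage of control.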

[4] = molecular target: Tyrosine-protein kinase ABL2 (Homo sapiens) (UniProt P42684); test: Inhibition of recombinant human ARG (38 to end residues) at 10 uM using EAIYAAPFAKKK as substrate measured after 40 mins in presence of [gamma33P]ATP by scintillation counting method
[5] = molecular target: Serine/threonine-protein kinase B-raf (Homo sapiens) (UniProt P15056); test: Inhibition of recombinant human BRAF (416 to end residues) at 10 uM using myelin basic protein as substrate measured after 40 mins in presence of [gamma33P]ATP by scintillation counting method
[6] = molecular target: Cyclin-dependent kinase 13/Cyclin-K (Homo sapiens) (UniProt Q14004+O75909); test: Inhibition of recombinant full length human CDK13/cyclinK at 10 uM using RSRSRSRSRSRSRSR as substrate measured after 120 mins in presence of [gamma33P]ATP by scintillation counting method; format: protein-complex assay
Sequence of Cyclin-dependent kinase 13/Cyclin-K (Homo sapiens) (O75909 whole entry, looked up): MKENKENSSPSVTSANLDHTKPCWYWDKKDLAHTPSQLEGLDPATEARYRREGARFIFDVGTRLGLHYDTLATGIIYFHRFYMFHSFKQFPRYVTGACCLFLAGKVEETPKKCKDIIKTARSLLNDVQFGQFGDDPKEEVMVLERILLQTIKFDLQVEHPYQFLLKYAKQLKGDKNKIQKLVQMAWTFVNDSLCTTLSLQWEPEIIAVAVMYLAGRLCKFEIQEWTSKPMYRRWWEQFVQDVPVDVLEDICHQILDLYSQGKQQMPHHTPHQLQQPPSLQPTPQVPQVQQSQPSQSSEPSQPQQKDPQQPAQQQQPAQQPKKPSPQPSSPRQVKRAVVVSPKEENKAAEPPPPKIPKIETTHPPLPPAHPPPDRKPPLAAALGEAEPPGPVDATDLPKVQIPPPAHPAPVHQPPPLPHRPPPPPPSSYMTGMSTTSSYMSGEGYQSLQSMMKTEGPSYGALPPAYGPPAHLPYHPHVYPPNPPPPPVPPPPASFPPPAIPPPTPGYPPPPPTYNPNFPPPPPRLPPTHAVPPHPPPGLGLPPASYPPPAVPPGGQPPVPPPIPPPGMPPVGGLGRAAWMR
Sequence of Cyclin-dependent kinase 13/Cyclin-K (Homo sapiens) (Q14004 whole entry, looked up): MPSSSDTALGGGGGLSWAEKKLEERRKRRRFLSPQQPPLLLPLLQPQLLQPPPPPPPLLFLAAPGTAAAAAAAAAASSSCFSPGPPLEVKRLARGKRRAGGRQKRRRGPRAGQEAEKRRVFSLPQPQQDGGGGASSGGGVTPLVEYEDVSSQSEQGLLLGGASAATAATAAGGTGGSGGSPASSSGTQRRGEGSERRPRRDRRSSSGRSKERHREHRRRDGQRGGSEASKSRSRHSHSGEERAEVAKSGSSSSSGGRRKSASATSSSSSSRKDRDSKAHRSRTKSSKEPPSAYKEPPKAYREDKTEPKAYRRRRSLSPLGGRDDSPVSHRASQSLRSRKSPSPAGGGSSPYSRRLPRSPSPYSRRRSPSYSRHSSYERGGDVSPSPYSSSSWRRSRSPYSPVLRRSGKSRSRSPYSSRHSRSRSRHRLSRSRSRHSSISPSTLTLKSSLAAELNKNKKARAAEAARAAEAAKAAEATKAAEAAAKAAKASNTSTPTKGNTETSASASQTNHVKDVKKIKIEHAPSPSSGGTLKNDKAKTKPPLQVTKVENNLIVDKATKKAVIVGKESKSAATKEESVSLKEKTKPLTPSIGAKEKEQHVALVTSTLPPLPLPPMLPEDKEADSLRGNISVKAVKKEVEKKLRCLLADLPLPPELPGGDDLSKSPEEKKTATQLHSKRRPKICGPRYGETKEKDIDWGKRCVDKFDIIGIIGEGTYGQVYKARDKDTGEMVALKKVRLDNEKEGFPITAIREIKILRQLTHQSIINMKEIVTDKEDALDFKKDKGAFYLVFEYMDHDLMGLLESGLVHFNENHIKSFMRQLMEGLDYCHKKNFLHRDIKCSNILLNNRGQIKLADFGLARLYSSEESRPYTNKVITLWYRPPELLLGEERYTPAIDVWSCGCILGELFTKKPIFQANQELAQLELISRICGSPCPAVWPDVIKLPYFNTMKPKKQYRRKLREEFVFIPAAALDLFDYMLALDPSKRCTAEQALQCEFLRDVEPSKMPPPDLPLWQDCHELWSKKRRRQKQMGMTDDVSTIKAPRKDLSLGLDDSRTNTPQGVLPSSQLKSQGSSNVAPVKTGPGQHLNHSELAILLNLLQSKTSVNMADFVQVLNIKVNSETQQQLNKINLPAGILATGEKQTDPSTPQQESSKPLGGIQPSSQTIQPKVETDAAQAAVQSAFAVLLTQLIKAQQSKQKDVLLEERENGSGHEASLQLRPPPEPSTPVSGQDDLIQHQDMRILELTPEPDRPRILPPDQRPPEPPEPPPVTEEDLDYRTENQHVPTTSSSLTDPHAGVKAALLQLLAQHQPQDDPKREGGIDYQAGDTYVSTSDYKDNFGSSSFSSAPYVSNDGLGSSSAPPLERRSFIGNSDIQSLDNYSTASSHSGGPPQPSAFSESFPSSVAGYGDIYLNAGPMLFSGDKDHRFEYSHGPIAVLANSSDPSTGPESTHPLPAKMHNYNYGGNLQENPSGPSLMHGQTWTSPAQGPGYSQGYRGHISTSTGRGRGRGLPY

[7] = molecular target: Mast/stem cell growth factor receptor Kit (Homo sapiens) (UniProt P10721); test: Inhibition of recombinant human c-Kit (544 to end residues) at 10 uM using poly(Glu, Tyr) 4:1 as substrate measured after 40 mins in presence of [gamma33P]ATP by scintillation counting method
[8] = system: Mast/stem cell growth factor receptor Kit (Homo sapiens), P10721 [V560G]; test: Inhibition of recombinant human c-Kit V560G mutant (544 to end residues) at 10 uM using GGMEDIYFEFMGGKKK as substrate measured after 40 mins in presence of [gamma33P]ATP by scintillation counting method
[9] = system: RAF proto-oncogene serine/threonine-protein kinase (Homo sapiens), P04049 [Y340D,Y341D]; test: Inhibition of recombinant human c-RAF Y340D/Y341D mutant (360 to end residues) at 10 uM using inactive MEK1 as substrate measured after 40 mins in presence of [gamma33P]ATP by scintillation counting method
[10] = molecular target: Epidermal growth factor receptor (Homo sapiens) (UniProt P00533); test: Inhibition of recombinant human EGFR (696 to end residues) at 10 uM using poly(Glu, Tyr) 4:1 as substrate measured after 40 mins in presence of [gamma33P]ATP by scintillation counting method
[11] = molecular target: Ephrin type-A receptor 2 (Homo sapiens) (UniProt P29317); test: Inhibition of recombinant human EphA2 (596 to 900 residues) at 10 uM using poly(Glu, Tyr) 4:1 as substrate measured after 40 mins in presence of [gamma33P]ATP by scintillation counting method
[12] = molecular target: G protein-coupled receptor kinase 6 (Homo sapiens) (UniProt P43250); test: Inhibition of recombinant full-length human GRK6 at 10 uM using casein as substrate measured after 40 mins in presence of [gamma33P]ATP by scintillation counting method
Sequence of G protein-coupled receptor kinase 6 (Homo sapiens) (P43250 whole entry, looked up): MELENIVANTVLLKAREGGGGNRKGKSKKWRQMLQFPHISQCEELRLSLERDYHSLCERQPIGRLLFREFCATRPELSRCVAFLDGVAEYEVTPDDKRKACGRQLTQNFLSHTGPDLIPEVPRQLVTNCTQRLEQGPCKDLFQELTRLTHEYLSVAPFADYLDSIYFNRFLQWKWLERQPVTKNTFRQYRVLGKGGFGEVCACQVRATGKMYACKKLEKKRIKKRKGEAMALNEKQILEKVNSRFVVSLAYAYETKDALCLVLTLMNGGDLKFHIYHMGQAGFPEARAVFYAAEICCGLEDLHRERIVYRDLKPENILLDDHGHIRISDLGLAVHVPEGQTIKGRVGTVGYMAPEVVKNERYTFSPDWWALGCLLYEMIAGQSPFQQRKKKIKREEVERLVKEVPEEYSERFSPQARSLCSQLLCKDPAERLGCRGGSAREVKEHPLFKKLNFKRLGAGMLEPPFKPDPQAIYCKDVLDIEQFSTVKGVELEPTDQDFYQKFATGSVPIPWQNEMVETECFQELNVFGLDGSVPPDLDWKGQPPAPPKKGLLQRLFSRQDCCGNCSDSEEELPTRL

[13] = molecular target: Tyrosine-protein kinase Lyn (Homo sapiens) (UniProt P07948); test: Inhibition of recombinant full-length human Lyn at 10 uM using poly(Glu, Tyr) 4:1 as substrate measured after 40 mins in presence of [gamma33P]ATP by scintillation counting method
Sequence of Tyrosine-protein kinase Lyn (Homo sapiens) (P07948 2-512 limits assumed): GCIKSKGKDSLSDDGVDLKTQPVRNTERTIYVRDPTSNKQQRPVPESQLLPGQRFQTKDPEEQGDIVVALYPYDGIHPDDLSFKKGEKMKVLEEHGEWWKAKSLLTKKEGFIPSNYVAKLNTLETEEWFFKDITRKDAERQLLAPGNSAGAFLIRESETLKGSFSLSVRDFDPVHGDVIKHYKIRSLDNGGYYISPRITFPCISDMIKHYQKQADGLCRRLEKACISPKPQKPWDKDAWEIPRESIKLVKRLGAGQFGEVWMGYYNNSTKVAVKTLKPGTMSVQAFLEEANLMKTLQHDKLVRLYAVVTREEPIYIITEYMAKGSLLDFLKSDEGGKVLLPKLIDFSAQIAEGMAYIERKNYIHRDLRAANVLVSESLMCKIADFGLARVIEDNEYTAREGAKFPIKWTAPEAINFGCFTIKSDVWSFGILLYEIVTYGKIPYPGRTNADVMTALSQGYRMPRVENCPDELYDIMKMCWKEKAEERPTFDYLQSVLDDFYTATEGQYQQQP

[14] = molecular target: Leucine-rich repeat serine/threonine-protein kinase 2 (Homo sapiens) (UniProt Q5S007); test: Inhibition of recombinant human LRRK2 (970 to end residues) at 10 uM using RLGRDKYKTLRQIRQ as substrate measured after 40 mins in presence of [gamma33P]ATP by scintillation counting method
[15] = molecular target: Mitogen-activated protein kinase 1 (Homo sapiens) (UniProt P28482); test: Inhibition of recombinant full-length human MAPK1 at 10 uM using myelin basic protein as substrate measured after 40 mins in presence of [gamma33P]ATP by scintillation counting method
[16] = molecular target: Dual specificity mitogen-activated protein kinase kinase 3 (Homo sapiens) (UniProt P46734); test: Inhibition of human MKK3 at 10 uM by radiometric method
Method in brief: (§2)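 Kinase panel of 422 kinases screened by Eurofins KinaseProfiler at a single test-compound concentration of 10 µM.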

[17] = molecular target: Serine/threonine-protein kinase Nek6 (Homo sapiens) (UniProt Q9HC98); test: Inhibition of recombinant human NEK6 (2 to end residues) at 10 uM using FLAKSFGSPNRAYKK as substrate measured after 40 mins in presence of [gamma33P]ATP by scintillation counting method
Sequence of Serine/threonine-protein kinase Nek6 (Homo sapiens) (Q9HC98 whole entry): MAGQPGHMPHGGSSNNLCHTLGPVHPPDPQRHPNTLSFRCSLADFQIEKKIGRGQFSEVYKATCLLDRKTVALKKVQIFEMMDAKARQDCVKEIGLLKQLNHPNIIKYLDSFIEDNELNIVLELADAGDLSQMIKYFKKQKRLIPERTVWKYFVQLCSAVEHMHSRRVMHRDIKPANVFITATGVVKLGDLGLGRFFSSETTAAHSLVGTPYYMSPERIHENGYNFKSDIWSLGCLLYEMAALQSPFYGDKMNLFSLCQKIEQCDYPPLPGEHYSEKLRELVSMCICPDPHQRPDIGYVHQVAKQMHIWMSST

[18] = molecular target: Serine/threonine-protein kinase NLK (Homo sapiens) (UniProt Q9UBE8); test: Inhibition of recombinant human NLK (121 to end residues) at 10 uM using myelin basic protein as substrate measured after 40 mins in presence of [gamma33P]ATP by scintillation counting method
Sequence of Serine/threonine-protein kinase NLK (Homo sapiens) (Q9UBE8 whole entry): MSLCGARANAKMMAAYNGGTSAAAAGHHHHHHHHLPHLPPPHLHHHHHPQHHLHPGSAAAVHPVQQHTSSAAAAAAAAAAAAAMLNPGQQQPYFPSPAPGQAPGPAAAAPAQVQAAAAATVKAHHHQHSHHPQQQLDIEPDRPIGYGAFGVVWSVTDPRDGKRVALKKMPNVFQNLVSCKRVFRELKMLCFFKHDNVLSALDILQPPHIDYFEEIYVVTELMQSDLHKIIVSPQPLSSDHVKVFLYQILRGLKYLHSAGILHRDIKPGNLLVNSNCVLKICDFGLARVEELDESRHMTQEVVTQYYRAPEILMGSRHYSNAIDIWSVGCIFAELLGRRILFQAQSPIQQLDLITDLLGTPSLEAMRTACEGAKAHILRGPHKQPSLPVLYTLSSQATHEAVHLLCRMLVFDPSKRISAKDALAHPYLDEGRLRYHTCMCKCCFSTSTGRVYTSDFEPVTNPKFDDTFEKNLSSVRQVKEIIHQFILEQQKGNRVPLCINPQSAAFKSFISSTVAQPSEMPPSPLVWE

[19] = molecular target: [Pyruvate dehydrogenase (acetyl-transferring)] kinase isozyme 2, mitochondrial (Homo sapiens) (UniProt Q15119); test: Inhibition of human PDHK2 at 10 uM by radiometric method; method in brief: as §2
[20] = system: Proto-oncogene tyrosine-protein kinase receptor Ret (Homo sapiens), P07949 [V804L]; test: Inhibition of human Ret V804L mutant (658 to end residues) using KKKSPGEYVNIEFG as substrate measured after 40 mins in presence of [gamma33P]ATP by scintillation counting method; method in brief: as §2
[21] = system: Proto-oncogene tyrosine-protein kinase Src (Homo sapiens), P12931 [T341M]; test: Inhibition of recombinant full-length human Src T341M mutant at 10 uM using GGEEEEYFELVKKKK as substrate measured after 40 mins in presence of [gamma33P]ATP by scintillation counting method
Sequence of Proto-oncogene tyrosine-protein kinase Src (Homo sapiens), P12931 [T341M] (P12931 whole entry T341M, looked up): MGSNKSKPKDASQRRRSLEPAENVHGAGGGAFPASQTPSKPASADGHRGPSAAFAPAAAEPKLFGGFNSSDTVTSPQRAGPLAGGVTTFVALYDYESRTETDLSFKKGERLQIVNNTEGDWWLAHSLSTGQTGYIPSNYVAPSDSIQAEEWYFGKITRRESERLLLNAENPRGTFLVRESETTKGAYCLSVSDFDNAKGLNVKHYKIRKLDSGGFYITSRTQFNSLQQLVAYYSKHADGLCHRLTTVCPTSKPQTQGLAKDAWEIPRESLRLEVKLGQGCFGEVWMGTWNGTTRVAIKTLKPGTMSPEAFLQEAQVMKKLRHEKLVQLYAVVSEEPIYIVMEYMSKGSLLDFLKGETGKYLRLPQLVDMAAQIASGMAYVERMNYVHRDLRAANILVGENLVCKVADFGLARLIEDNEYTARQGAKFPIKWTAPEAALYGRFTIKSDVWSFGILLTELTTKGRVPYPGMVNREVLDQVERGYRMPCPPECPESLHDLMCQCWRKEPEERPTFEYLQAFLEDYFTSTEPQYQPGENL

[22] = molecular target: Tyrosine-protein kinase Srms (Homo sapiens) (UniProt Q9H3Y6); test: Inhibition of human SRMS at 10 uM by radiometric method; method in brief: as §2
Sequence of Tyrosine-protein kinase Srms (Homo sapiens) (Q9H3Y6 whole entry, the tested form may be a part): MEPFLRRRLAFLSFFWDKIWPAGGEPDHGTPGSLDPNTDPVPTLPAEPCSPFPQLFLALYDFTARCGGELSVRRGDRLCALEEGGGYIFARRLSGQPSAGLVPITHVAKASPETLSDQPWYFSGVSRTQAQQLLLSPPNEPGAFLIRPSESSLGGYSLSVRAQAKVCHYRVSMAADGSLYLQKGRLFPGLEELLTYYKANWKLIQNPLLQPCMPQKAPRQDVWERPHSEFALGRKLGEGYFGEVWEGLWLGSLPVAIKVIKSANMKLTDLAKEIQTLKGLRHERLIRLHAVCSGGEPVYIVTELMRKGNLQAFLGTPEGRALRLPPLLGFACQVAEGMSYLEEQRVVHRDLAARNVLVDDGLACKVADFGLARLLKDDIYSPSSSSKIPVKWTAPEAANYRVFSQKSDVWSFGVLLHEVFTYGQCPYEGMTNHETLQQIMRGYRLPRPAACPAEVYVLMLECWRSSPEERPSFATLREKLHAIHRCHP

[23] = molecular target: TRAF2 and NCK-interacting protein kinase (Homo sapiens) (UniProt Q9UKE5); test: Inhibition of human TNIK (1 to 367 residues) using RLGRDKYKTLRQIRQ as substrate measured after 40 mins in presence of [gamma33P]ATP by scintillation counting method
Mus musculus = species: Mus musculus; test: Inhibition of recombinant full-length mouse PI3K p110alpha/p85alpha H1047R mutant at 10 uM using phosphatidylinositol-4, 5-bisphosphate as substrate measured after 40 mins by HTRF assay

CN1C[C@H](Nc2nc3cc[nH]c3c(=O)n2C)C[C@H](c2ccc3c(c2)OCCO3)C1
inactive: Activity [1] | Activity [2] | Activity [3] | inhibition [4] | inhibition [5] | inhibition [6] | inhibition [7] | inhibition [8] | inhibition [9] | inhibition [10] | inhibition [11] | inhibition [12] | inhibition [13] | inhibition [14] | inhibition [15] | inhibition [16] | inhibition [17] | inhibition [18] | inhibition [19] | inhibition [20] | inhibition [21] | inhibition [22] | inhibition [23] | inhibition (Mus musculus)
